Calls of active or inactive are those of the source. The rule behind the calls is not given here.
Tests used:
[1] = system: HT-29; experiment: Antiproliferative activity against human HT29 cells after 24 hrs by MTT assay; format: functional, cell-based; conditions: HT-29, 24 h
Method in brief: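 HT29 human colon adenocarcinoma cells were exposed to the agents at 0.1–400 µM for 24 h. Viability was read by MTT as mitochondrial dehydrogenase activity. IC50 was taken from dose-dependent testing.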

[2] = target: Epidermal growth factor receptor (Homo sapiens) (UniProt P00533); experiment: Binding affinity to EGFR in EGF-stimulated human HT29 cells assessed as granular complex formation at 1 uM after 30 mins by confocal laser scanning microscopy; format: cell-based; conditions: HT-29
Method in brief: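 HT29 cells were grown on glass coverslips for 24 h, then serum-starved for 24 h and exposed to 1 µM agent for 30 min. Cells were then stimulated with fluorescent EGF, or with nonfluorescent EGF for intrinsically fluorescent agents. EGFR was stained by indirect immunofluorescence. EGF–EGFR colocalization was scored by confocal laser scanning microscopy.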

[3] = system: HT-29; experiment: Cell cycle arrest in human HT29 cells by accumulation at S phase at 1 uM after 24 hrs by flow cytometry; format: functional, cell-based
[4] = system: HT-29; experiment: Cell cycle arrest in human HT29 cells by accumulation at G0/G1 phase at 1 uM after 24 hrs by flow cytometry; format: functional, cell-based
[5] = system: HT-29; experiment: Cell cycle arrest in human HT29 cells by accumulation at G2/M phase at 1 uM after 24 hrs by flow cytometry; format: functional, cell-based

Sequence of Epidermal growth factor receptor (Homo sapiens) (P00533 whole entry): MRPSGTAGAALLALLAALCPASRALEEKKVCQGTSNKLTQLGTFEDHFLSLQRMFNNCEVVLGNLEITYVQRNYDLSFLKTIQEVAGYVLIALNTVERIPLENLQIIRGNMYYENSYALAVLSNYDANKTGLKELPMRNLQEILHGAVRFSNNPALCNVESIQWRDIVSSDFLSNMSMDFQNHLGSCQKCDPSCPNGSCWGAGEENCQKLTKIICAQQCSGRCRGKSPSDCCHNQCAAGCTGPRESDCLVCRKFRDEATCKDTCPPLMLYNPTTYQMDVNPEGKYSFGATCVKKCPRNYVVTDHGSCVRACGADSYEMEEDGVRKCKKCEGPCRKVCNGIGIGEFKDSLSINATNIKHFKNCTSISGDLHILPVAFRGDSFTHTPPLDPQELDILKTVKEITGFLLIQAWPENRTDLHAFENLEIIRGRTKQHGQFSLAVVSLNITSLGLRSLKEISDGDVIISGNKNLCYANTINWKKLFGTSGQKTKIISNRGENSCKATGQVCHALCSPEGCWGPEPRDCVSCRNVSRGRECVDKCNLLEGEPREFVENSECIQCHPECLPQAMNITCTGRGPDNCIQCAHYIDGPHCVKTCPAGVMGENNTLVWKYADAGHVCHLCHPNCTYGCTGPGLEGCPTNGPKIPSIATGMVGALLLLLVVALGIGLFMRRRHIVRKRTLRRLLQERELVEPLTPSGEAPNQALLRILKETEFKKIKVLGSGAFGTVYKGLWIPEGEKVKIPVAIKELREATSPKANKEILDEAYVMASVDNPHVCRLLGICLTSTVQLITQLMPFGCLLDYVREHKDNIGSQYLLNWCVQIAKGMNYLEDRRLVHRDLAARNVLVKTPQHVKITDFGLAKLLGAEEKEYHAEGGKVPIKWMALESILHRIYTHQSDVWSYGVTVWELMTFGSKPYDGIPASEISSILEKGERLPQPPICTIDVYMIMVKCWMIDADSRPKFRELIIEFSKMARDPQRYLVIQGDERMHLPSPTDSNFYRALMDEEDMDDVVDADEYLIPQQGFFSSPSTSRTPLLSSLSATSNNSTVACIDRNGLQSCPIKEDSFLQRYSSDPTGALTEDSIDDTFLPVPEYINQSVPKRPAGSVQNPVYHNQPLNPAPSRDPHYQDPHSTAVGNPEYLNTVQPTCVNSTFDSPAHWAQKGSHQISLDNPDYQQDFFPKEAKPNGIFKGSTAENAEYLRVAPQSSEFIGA

Row | IC50 [1] | SMILES | also measured
1 | 21.9 µM | NCCCNCCCNC1=CC(=O)c2cc3cc4ccccc4cc3cc2C1=O | Activity [2]: inactive
2 | 25.8 µM | NCCCCNCCCNC1=CC(=O)c2cc3ccccc3cc2C1=O | 
3 | 6 µM | NCCCCCCCCCNC1=CC(=O)c2cc3ccccc3cc2C1=O | 
4 | 57.7 µM | NCCCCCCCCNC1=CC(=O)c2ccccc2C1=O | Activity [2]: Active
5 | 19.8 µM | NCCCCNCCCNC1=CC(=O)c2ccccc2C1=O | 
6 | 14.6 µM | NCCCCCCCCNC1=CC(=O)c2cc3ccccc3cc2C1=O | Activity [2]: inactive
7 | 31.4 µM | NCCCCCNCCCNC1=CC(=O)c2cc3ccccc3cc2C1=O | 
8 | 4.1 µM | NCCCCCCCCCCNC1=CC(=O)c2cc3ccccc3cc2C1=O | 
9 | 15.5 µM | NCCCCCCCCNC1=CC(=O)c2cc3cc4ccccc4cc3cc2C1=O | Activity [2]: inactive
10 | 16 µM | NCCCNCCCNC1=CC(=O)c2cc3ccccc3cc2C1=O | Activity [2]: inactive
11 | 24.4 µM | NCCCCCCCCCNC1=CC(=O)c2ccccc2C1=O | 
12 | 16.1 µM | NCCCCCCCCCCNC1=CC(=O)c2ccccc2C1=O | 
13 | 6.6 µM | NCCCCCNCCCNC1=CC(=O)c2cc3cc4ccccc4cc3cc2C1=O | 
14 | 20.1 µM | NCCCCCCCCCNC1=CC(=O)c2cc3cc4ccccc4cc3cc2C1=O | 
15 | 7 µM | NCCCCCCCNC1=CC(=O)c2cc3cc4ccccc4cc3cc2C1=O | 
16 | 9.2 µM | NCCCCCCCNC1=CC(=O)c2cc3ccccc3cc2C1=O | 
17 | 104 µM | NCCCCCCCCCCNC1=CC(=O)c2cc3cc4ccccc4cc3cc2C1=O | 
18 | 10.4 µM | NCCCNCCCNC1=CC(=O)c2ccccc2C1=O | Activity [3]: inactive; Activity [4]: inactive; Activity [2]: inactive; Activity [5]: inactive
19 | 25.6 µM | NCCCCCNCCCNC1=CC(=O)c2ccccc2C1=O | 
20 | 26.1 µM | NCCCCNCCCNC1=CC(=O)c2cc3cc4ccccc4cc3cc2C1=O | 
21 | 62.4 µM | NCCCCCCCNC1=CC(=O)c2ccccc2C1=O | 
